# In the library only some 2% were active in any assay of this set; here they are far more common.
# Xi reactivation: activators of X-chromosome reactivation in mouse fibroblasts; activation, % at 7.58 µM; 0.055% of 360,000 active; AID 743238; XiGFP mouse fibroblasts, % GFP-positive cells imaging, 3 d; cells co-treated with 5-aza-dC sensitizer; scaled so ellipticine positive control = 100%;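 active = mean normalized replicate activation at least 10% and every replicate at or above 10%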;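 also: 0% = median of on-plate neutral control wells and 100% = ellipticine 6 µM median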
#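 Assay system: SV40-immortalized XiGFP fibroblast cells, line 68-5-11; buffer or medium: DMEM plus 5-aza-dC sensitizer; compound: one concentration, pinned; timing: compounds 3 days, fix/stain 15 min at room temperature; benchmarks: positive control ellipticine, 6 µM final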
# CaV13 ICDI inh: Disruptors of the CACNA1D IQ motif to Ca2+-dependent inactivation inhibitor domain association, primary screening, Förster resonance energy transfer in intact living …; HEK cells, CFP/YFP FRET ICDI-IQ, plate reader, 10 min; percent FRET-ratio fall versus neutral wells; inhibition, % at 12.3 µM; 0.098% of 340,000 active;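 active = mean replicate inhibition of at least 30% and at least 1% of replicates passing that level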;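 also: 0% = median of the neutral control wells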
# LGR2 inh: blocks bursicon-induced cAMP signaling via Drosophila LGR2 | HEK293 LGR2, CRE-luciferase, bursicon-stimulated, 4 h | inhibition, % at 9.99 µM | 0.35% of 380,000 active;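 active = drop in luminescence signal, shown as inhibition above about 50% in the replicate tests, limit read from the data, passing the limit was not always enough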;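 also: agonist challenge used bursicon conditioned medium at about half maximal strength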
# TWEAK-Fn14 inh: TWEAK-Fn14 signaling inhibition; TWEAK-stimulated Fn14 reporter cells, luciferase luminescence, 8 h; inhibition, % at 10 µM; 2% of 360,000 active; AID 1159606; in the data active = inhibition above about 50%
# TROY signal inh: blocks TROY-dependent signaling in reporter cells; AID 1347056; 0.98% of 360,000 active; inhibition, % at 10 µM; Q293 LMP1-TROYcd NF-kB luciferase reporter, 4 h;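 active = compounds whose plate-normalised and pattern-corrected inhibition of the luciferase reporter signal at the single screening dose is 50% or more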
# * marks the source's active call; other numbers are inactive results; ? = inconclusive; nt = no result shown.
SMILES,Xi reactivation,CaV13 ICDI inh,LGR2 inh,TWEAK-Fn14 inh,TROY signal inh
COc1cc(Br)c(/C=C/c2ccc3cccc(O)c3n2)cc1OC,1,-17,-19,-22,8
O=C(CSc1ccccn1)Nc1nonc1[N+](=O)[O-],0,-3,46,69*,68*
O=C(Nc1ccccc1)C1=C[C@@H](C2CCCCC2)C[C@@H](OCc2ccc(CO)cc2)O1,0,-10,-17,57*,73*
COC(=O)c1sccc1NC(=O)Nc1ccc(C(C)=O)cc1,0,-5,-53,59*,37
C[C@H](CO)N1C[C@H](C)[C@H](CN(C)C(=O)Nc2ccc(F)cc2)Oc2ccc(NS(C)(=O)=O)cc2CC1=O,1,nt,15,nt,nt
Cc1cc2nc(-c3ccc(SCc4ccccc4C#N)nc3)[nH]c2cc1C,nt,-8,-31,58*,64*
O=C(C[C@H]1CC[C@H](NC(=O)Nc2ccc(F)cc2)[C@H](CO)O1)NCc1ccccn1,0,nt,-23,nt,nt
C[C@H]1CN([C@@H](C)CO)S(=O)(=O)c2ccc(/C=C/c3ccccc3)cc2O[C@H]1CN(C)C(=O)CN1CCOCC1,-1,nt,5,nt,nt
Cc1ccc(NC(=O)c2ccc3c(c2)OCCO3)cc1,nt,-6,nt,68*,26
C[C@@H]1CN([C@H](C)CO)C(=O)c2cc(C3=CCCCC3)cnc2O[C@H]1CN(C)Cc1ccccc1,-1,nt,-11,nt,nt
CO[C@H]1CN(C)C(=O)c2ccc(NC(=O)C3CC3)cc2OC[C@H](C)N(C(=O)c2ccccc2F)C[C@@H]1C,0,nt,-8,nt,nt
CCC(=O)Nc1cc2nn(-c3ccc(OC)cc3)nc2cc1C,nt,nt,?,70*,57*
Cc1ccc(/C=C2\SC(=S)N(CCC(=O)NNC(=O)c3ccccc3O)C2=O)cc1,0,-4,26,-17,1
COc1ccc(CC(=O)N2CCOCC2)cc1,nt,-5,nt,99*,-15
CCc1nn2cc(C(=O)c3cc(Cl)ccc3O)cnc2c1-c1ccc(F)cc1,0,-2,43,64*,65*
O=C(C[C@H]1C[C@H]2c3cc(NC(=O)C4CCOCC4)ccc3O[C@H]2[C@H](CO)O1)NCc1ccccc1,0,nt,-9,nt,nt
COc1ccc(-n2c(N)c(C(=O)NCc3ccco3)c3nc4ccccc4nc32)cc1,nt,-5,nt,66*,30
Cc1ccc(C(=O)/C=C/c2ccc3c(c2)OCO3)o1,nt,-7,-56,2,-64
C[C@@H]1CCCCO[C@H](CN(C)C)[C@H](C)CN([C@H](C)CO)C(=O)c2cc(NS(=O)(=O)c3ccccc3)ccc2O1,0,nt,10,nt,nt
CCN(CC)CCN(C(=O)c1ccc2c(c1)CCCC2)c1nc2ccc(C)cc2s1,0,-7,6,12,-13
COCC(=O)Nc1ccc2c(c1)C(=O)N(C)[C@@H]1CC[C@@H](CC(=O)NCc3cccc(F)c3)O[C@H]1CO2,0,nt,3,nt,nt
CC(=O)c1cccc(-c2csc3ncnc(Sc4nnnn4C)c23)c1,0,-10,?,75*,19
C/C=C/c1cnc2c(c1)C(=O)N([C@H](C)CO)C[C@@H](C)[C@H](CN(C)Cc1ccccc1F)O2,0,nt,11,nt,nt
Cn1nnnc1SCc1cn2cccnc2n1,nt,-7,nt,87*,nt
COc1ccc(NC(=O)c2ccc(Cl)nc2)cc1S(=O)(=O)N1CCOCC1,0,-4,-6,14,5
SMILES,Xi reactivation,CaV13 ICDI inh,LGR2 inh,TWEAK-Fn14 inh,TROY signal inh
Cc1noc(C)c1S(=O)(=O)N(C)C[C@H]1Oc2ccc(NS(=O)(=O)c3ccc(Cl)cc3)cc2CC(=O)N([C@@H](C)CO)C[C@H]1C,-1,nt,18,nt,nt
CO[C@@H]1CN(C)C(=O)c2cc(NC(=O)c3ccccc3)ccc2OC[C@H](C)N(CC2CC2)C[C@@H]1C,0,nt,14,nt,nt
O=[N+]([O-])c1cc(-c2ccccc2)cc([N+](=O)[O-])c1O,0,-7,1,11,24
Cc1ccc(C)c(C(=O)CN2C(=O)c3ccccc3S2(=O)=O)c1,nt,nt,nt,60*,27
COc1ccc(-c2cc3nc(NCCN4CCCC4)n(C)c(=O)c3s2)cc1OC,0,-6,29,-15,-25
C=CCc1cccc(/C=N/NC(=O)CNc2cccc3ccccc23)c1O,1,-3,nt,69*,46
O=C(COc1ccccc1)Nc1cccc(-c2nc3cc4ccccc4cc3[nH]2)c1,nt,-4,nt,77*,7
CCN(CC)S(=O)(=O)c1ccc(N2CCc3ccccc3C2)nc1,1,-7,-19,29,10
Cc1cc(Br)ccc1NC(=O)CNC(=O)CSc1ncccn1,0,-19,8,9,6
O[C@H]1CN(CC2CCCCC2)[C@@H](c2ccc(Cl)cc2)C[C@@H]1n1cc(C2CC2)nn1,1,-6,10,30,52*
N#Cc1cccc(C=C(C(=O)c2ccccc2)c2ccccc2)c1,0,-11,26,64*,-50
CCN1CCN(C(=O)CN2C(=O)c3ccccc3S2(=O)=O)CC1,0,-5,-95,28,62*
CC1(Cc2ccc(OC(F)(F)F)cc2)C(=O)Nc2ccc(S(=O)(=O)NC3CCCCC3)cc21 (configuration not stated),0,-11,?,78*,52*
CN(C)CC#Cc1ccc([C@H]2[C@H](CO)N3CCCCN(C(=O)C4CCC4)C[C@@H]23)cc1,0,nt,2,nt,nt
N#CCc1nc(-c2cc3ccccc3oc2=O)cs1,0,-6,nt,-20,-43
O=C(Nc1ccc(F)cc1)c1nn(-c2ccccc2)c(=O)cc1Cl,0,-7,75*,55*,19
COc1ccc(NC(=O)C2=Cc3ccccc3OC2)cc1,0,-5,38,52*,2
CC(C)c1ccc(-c2nnn(CCC(=O)O)n2)cc1,nt,nt,nt,87*,48
CCOC(=O)c1cccc2c1-c1ccccc1/C2=N/O,nt,-2,nt,86*,50*
Cc1c(C(=O)NCc2ccc(C(C)C)cc2)sc(=O)n1Cc1ccc(S(=O)(=O)N(C)C)cc1,0,3,9,64*,25
Cn1c(=O)c(C(=O)Nc2ncccc2O)c(O)c2ccccc21,nt,-4,nt,8,-22
O=C(O)CCn1nnc(-c2cccs2)n1,nt,-4,nt,-3,-12
Cc1noc(C)c1S(=O)(=O)Nc1ccc2c(c1)CC(=O)N([C@@H](C)CO)C[C@H](C)[C@@H](CN(C)Cc1ccc(Oc3ccccc3)cc1)O2,0,nt,13,nt,nt
COc1cccc(N2CCN(c3ncnc4c3[nH]c3ccccc34)CC2C)c1 (configuration not stated),nt,-5,nt,nt,nt
Cc1ccc(S(=O)(=O)c2cc3ccccc3oc2=Nc2ccc3c(c2)OCO3)cc1,nt,nt,nt,-29,-21
